Source: ChEMBL document CHEMBL3822412, “Exploiting Protein Conformational Change to Optimize Adenosine-Derived Inhibitors of HSP70” (J Med Chem, 2016)

These compounds were tested against Heat shock cognate 71 kDa protein (Homo sapiens, UniProt P11142) (assay: Binding affinity to human truncated HSC70 NBD (1 to 381 residues) by SPR analysis). Details: read-out: Kd.
Summary of the method: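 Human HSC70-NBD (residues 1-381) amine-coupled to a CM5 chip to ~5000 RU, with 750 µM ADP present during coupling. Running buffer PBS pH 7.4 with 0.05% Tween20 and 5% DMSO. Eight-point dose response over 50–2000, 5–200 or 0.0625–2.5 µM. Flow 30 µL/min, 60 s injection, 120 s dissociation, no regeneration, unmodified reference cell. KD taken from equilibrium binding curves fitted to a 1:1 model. Geometric mean ± SEM, n≥3.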

Sequence of Heat shock cognate 71 kDa protein (P11142 whole entry, the tested form may be a part): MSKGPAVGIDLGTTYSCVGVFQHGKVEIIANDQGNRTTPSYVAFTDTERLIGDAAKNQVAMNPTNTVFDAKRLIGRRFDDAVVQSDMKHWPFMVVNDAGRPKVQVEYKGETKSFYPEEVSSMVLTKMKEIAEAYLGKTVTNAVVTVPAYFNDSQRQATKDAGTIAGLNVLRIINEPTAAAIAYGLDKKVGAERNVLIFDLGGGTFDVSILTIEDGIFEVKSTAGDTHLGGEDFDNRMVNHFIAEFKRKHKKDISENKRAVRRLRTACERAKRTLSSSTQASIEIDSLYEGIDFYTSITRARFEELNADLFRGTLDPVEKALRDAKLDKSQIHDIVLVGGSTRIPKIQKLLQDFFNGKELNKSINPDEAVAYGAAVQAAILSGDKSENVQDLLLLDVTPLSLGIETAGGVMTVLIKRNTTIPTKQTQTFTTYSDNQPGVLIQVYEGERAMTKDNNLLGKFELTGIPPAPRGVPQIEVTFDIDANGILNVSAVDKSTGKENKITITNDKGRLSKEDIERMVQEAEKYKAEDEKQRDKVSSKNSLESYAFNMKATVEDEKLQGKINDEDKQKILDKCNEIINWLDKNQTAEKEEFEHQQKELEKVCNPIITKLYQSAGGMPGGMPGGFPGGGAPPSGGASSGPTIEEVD

Row | Structure (SMILES) | Kd [µM]
1 | Nc1ncnc2c1nc(NCc1ccc3ncccc3c1)n2[C@@H]1O[C@H](CO)[C@@H](O)[C@H]1O | 0.72
2 | CNc1c(C(N)=O)c2c(N)ncnc2n1[C@@H]1O[C@H](CO)[C@@H](O)[C@H]1O | 30
3 | CN(C)c1nc2c(N)ncnc2n1[C@@H]1O[C@H](CO)[C@@H](O)[C@H]1O | > 1000
4 | CNc1nc2c(N)ncnc2n1[C@@H]1O[C@H](CO)[C@@H](O)[C@H]1O | 17
5 | Nc1ncnc2c1nc(NCc1ccc(Cl)c(Cl)c1)n2[C@@H]1O[C@H](CO)[C@@H](O)[C@H]1O | 3.5
6 | N#Cc1c(NCc2ccccc2)n([C@@H]2O[C@H](CO)[C@@H](O)[C@H]2O)c2ncnc(N)c12 | 2.8
7 | COc1nc2c(N)ncnc2n1[C@@H]1O[C@H](CO)[C@@H](O)[C@H]1O | > 1000
8 | Cc1ccc(CNc2nc3c(N)ncnc3n2[C@@H]2O[C@H](CO)[C@@H](O)[C@H]2O)cc1 | 0.3
9 | Nc1ncnc2c1ncn2[C@@H]1O[C@H](CO)[C@@H](O)[C@H]1O [ADENOSINE] | 110
10 | CNc1c(C#N)c2c(N)ncnc2n1[C@@H]1O[C@H](CO)[C@@H](O)[C@H]1O | 3.3
11 | Nc1ncnc2c1nc(N)n2[C@@H]1O[C@H](CO)[C@@H](O)[C@H]1O | 7
12 | C[C@H]1O[C@@H](n2cnc3c(N)ncnc32)[C@H](O)[C@@H]1O [5'-Deoxyadenosine] | 130
13 | Nc1ncnc2c1nc(NCc1ccccc1)n2[C@@H]1O[C@H](CO)[C@@H](O)[C@H]1O | 1.4
14 | CNc1nc2c(N)ncnc2n1[C@@H]1O[C@H](C)[C@@H](O)[C@H]1O | 27
15 | Nc1ncnc2c1ncn2[C@@H]1O[C@H](COP(=O)(O)OP(=O)(O)O)[C@@H](O)[C@H]1O [ADENOSINE DIPHOSPHATE] | 0.32
16 | Nc1ncnc2c1nc(NCc1ccc(Cl)cc1)n2[C@@H]1O[C@H](CO)[C@@H](O)[C@H]1O | 0.28
17 | Nc1ncnc2c1nc(NCc1ccc(F)cc1)n2[C@@H]1O[C@H](CO)[C@@H](O)[C@H]1O | 0.46

Same assay, conditions: read-out: pKd (converted)

Row | Structure (SMILES) | Kd [µM]
18 | Nc1ncnc2c1ccn2[C@@H]1O[C@H](CO)[C@@H](O)[C@H]1O [TUBERCIDIN] | 28.2
19 | N#Cc1cn([C@@H]2O[C@H](CO)[C@@H](O)[C@H]2O)c2ncnc(N)c12 [TOYOCAMYCIN] | 91.2
20 | NC(=O)c1cn([C@@H]2O[C@H](CO)[C@@H](O)[C@H]2O)c2ncnc(N)c12 [SANGIVAMYCIN] | 3.24
